Published values pooled from the literature.
EGFR G719S: Epidermal growth factor receptor (EGFR, Homo sapiens, UniProt P00533, G719S)
EGFR: Epidermal growth factor receptor (EGFR, Homo sapiens, UniProt P00533)
EGFR G719C: Epidermal growth factor receptor (EGFR, Homo sapiens, UniProt P00533, G719C)
EGFR L858R/T790M: Epidermal growth factor receptor (EGFR, Homo sapiens, UniProt P00533, L858R/T790M)
EGFR del747-750/T751S: Epidermal growth factor receptor (EGFR, Homo sapiens, UniProt P00533, del747-750/T751S)
EGFR del746-750: Epidermal growth factor receptor (EGFR, Homo sapiens, UniProt P00533, del746-750)

CN(C)c1nccc(-c2cnn3ncccc23)n1  remaining binding (EGFR G719S; binding; 1 µM): 100%
Cc1cc(NC(=O)c2cccc3cc(-c4cccc5[nH]nc(N)c45)ccc23)ccc1F  activity vs control (EGFR; enzyme activity, inhibitor; 0.1 µM): 103%
CN(CCCC(F)(F)F)c1nccc(-c2cnn3ncccc23)n1  remaining binding (EGFR; binding; 1 µM): 86%
Cc1nc(Cc2cccc(C(F)(F)F)c2)sc1-c1ccc(C(N)=O)nc1  remaining binding (EGFR G719C; cell-free assay, competition with immobilised ligand; 1 µM): 94%
COc1cc(-c2cc(-c3ccc(N4CCNCC4)cc3)cnc2N)cc(OC)c1OC  inhibition (EGFR L858R/T790M; enzyme activity, inhibitor; 0.1 µM): 0%
Cc1c(NC(=O)c2cc(C(N)=O)nc3cc(F)ccc23)c(C(F)(F)F)nn1Cc1ccc(C#N)cc1  remaining binding (Epidermal growth factor receptor (EGFR, Homo sapiens, UniProt P00533, del752-759); cell-free assay, competition with immobilised ligand; 1 µM): 79%
Cc1cnc(NC2CCOCC2)nc1-n1cnc(C(=O)NC(CN)c2cc(F)cc(Cl)c2)c1 (stereo not drawn)  remaining activity (Epidermal growth factor receptor (EGFR, Homo sapiens, UniProt P00533, L861Q); enzyme activity, inhibitor, radiometric; 1 µM): 108%
CCC(=O)N[C@H]1CC[C@@H](C(=O)N(C)c2ccc(-c3nc4ccccc4o3)cc2)C1  remaining binding (Epidermal growth factor receptor (EGFR, Homo sapiens, UniProt P00533, del747-752/P753S); cell-free assay, competition with immobilised ligand; 1 µM): 79%
C[C@@H]1CCN(c2nccc(-c3cnn4ncccc34)n2)C1  remaining binding (EGFR G719C; binding; 1 µM): 87%
O=C(NCc1ncc(C(F)(F)F)cc1Cl)c1ccc2c(c1)C1(CCS(=O)(=O)CC1)[C@@H](C1CC1)N2S(=O)(=O)c1ccc(F)cc1  remaining binding (EGFR del747-750/T751S; cell-free assay, competition with immobilised ligand; 1 µM): 79%
c1cnn2ncc(-c3ccnc(N4CCC45COC5)n3)c2c1  remaining binding (EGFR del746-750; binding; 1 µM): 89%
NS(=O)(=O)c1cc(NC(=O)C2(c3ccccc3Cl)CC2)ccc1Oc1cccc(Cl)c1  remaining binding (EGFR G719S; cell-free assay, competition with immobilised ligand; 1 µM): 98%
N[C@@H]1CCN(c2nccc(-c3cnn4ncccc34)n2)C1  remaining binding (EGFR G719C; binding; 1 µM): 83%
Nc1ncnc2occ(-c3ccc(NC(=O)Nc4cc(C(F)(F)F)ccc4F)cc3)c12  remaining signal (EGFR del746-750; cell-free assay; 20 µM): 34%
N#Cc1ccc(Nc2ccc3[nH]c(=O)[nH]c3c2)c(Cl)c1  remaining binding (EGFR del747-750/T751S; cell-free assay, competition with immobilised ligand; 1 µM): 100%
Cc1ccc(C(=O)Nc2ccc(CN3CCN(C)CC3)c(C(F)(F)F)c2)cc1C#Cc1cnc2cccnn12  remaining signal (Epidermal growth factor receptor (EGFR, Homo sapiens, UniProt P00533, L858R); cell-free assay; 23.5 nM): 95%
Cc1ccc(NC(=O)c2ccc(C)c(C(F)(F)F)c2)cc1C#Cc1nn(C2CCC(O)CC2)c2ncnc(N)c12 (stereo not drawn)  remaining signal (EGFR L858R/T790M; cell-free assay; 10 µM): 0%
CC/C(=N\NC(=O)NCc1cccc(O)c1)c1ccc(O)c(C)c1O  inhibition (EGFR L858R/T790M; enzyme activity, inhibitor; 0.1 µM): 0.1%
